Measurements collected from several papers.
Each line is one published result; the experiments were not run side by side.
Target: Glycogen synthase kinase-3 alpha (GSK3A, Homo sapiens, UniProt P49840)

O=C(c1ccc(Nc2nccc(-c3cc4ccccc4s3)n2)cc1)N1CCC(N2CCCC2)CC1
remaining binding (binding, competition with immobilised ligand; 1 µM): 82%

C[C@@H](c1ccc(-n2cnc3c(N)ncnc32)cc1)N1CCc2nn(C)c(Cc3ccccc3)c2C1=O
remaining binding (binding, competition with immobilised ligand; 0.1 µM): 72%

O=C(NC[C@@H]1[C@H]2CN(C(=O)OCc3cc(C(F)(F)F)cc(C(F)(F)F)c3)C[C@@H]12)c1ccc2[nH]nnc2c1
remaining binding (cell-free assay, competition with immobilised ligand; 1 µM): 99%

Cc1cnn2ncc(-c3ccnc(N(C)C)n3)c2c1
remaining binding (binding; 1 µM): 96%

O=C(c1ccc(Nc2ncc(Cl)c(-c3cc4ccccc4s3)n2)cc1)N1CCC(N2CCCC2)CC1
remaining binding (binding, competition with immobilised ligand; 1 µM): 11%

C=CC(=O)N1CCC(C(=O)NCC(=O)N2CCN(c3nc(-c4cnc(N)nc4C(F)F)nc(N4CCOCC4)n3)CC2)CC1
remaining binding (binding, competition with immobilised ligand; 1 µM): 92%

C[C@H](NC(=O)c1cnc2n1[C@](C)(Cc1ccc(C#N)cc1)C(=O)N2c1cc(Cl)c(F)c(Cl)c1)C(=O)NC1(c2ccccn2)CC1
remaining binding (cell-free assay, competition with immobilised ligand; 1 µM): 100%

COc1ccnn2ncc(-c3ccnc(N(C)C)n3)c12
remaining binding (binding; 1 µM): 96%

COc1ccc2c(c1)O[C@@H](c1ccc(OC)c(OC)c1)C[C@H]2NC(=O)C1(c2ccc3c(c2)OC(F)(F)O3)CC1
remaining binding (cell-free assay, competition with immobilised ligand; 1 µM): 100%

Cc1cnc(Nc2ccc(C(=O)N3CCC(N4CCCC4)CC3)cc2)nc1-c1cc2ccccc2s1
remaining binding (binding, competition with immobilised ligand; 1 µM): 43%

C[C@H]1CCN(c2nccc(-c3cnn4ncccc34)n2)C1
remaining binding (binding; 1 µM): 85%

O=C(Nc1cccnn1)N1CCC(=Cc2cccc(Oc3ccc(C(F)(F)F)cn3)c2)CC1
remaining binding (cell-free assay, competition with immobilised ligand; 1 µM): 100%

N[C@@H]1CCN(c2nccc(-c3cnn4ncccc34)n2)C1
remaining binding (binding; 1 µM): 100%

O=C(NCC1CCOCC1)c1n[nH]cc1NC(=O)c1c(F)cccc1F
remaining binding (binding, competition with immobilised ligand; 1 µM): 0%

COc1ccc2c(O[C@@H]3C[C@H]4C(=O)N[C@]5(C(=O)O)CC5/C=C\CCCCC[C@H](NC(=O)OC5CCCC5)C(=O)N4C3)cc(-c3csc(NC(=O)C(C)C)n3)nc2c1C (some centres unmarked)
remaining binding (cell-free assay, competition with immobilised ligand; 1 µM): 100%

COc1cnc(Nc2cccc(S(N)(=O)=O)c2)nc1N1CCN(c2ccccc2)C(=O)C1
remaining binding (binding, competition with immobilised ligand; 1 µM): 90%

Nc1ncc2c(n1)-c1c([nH]c3ccc(C#CC4CC4)cc13)CCCC2
remaining binding (binding, competition with immobilised ligand; 1 µM): 57%

CN1CCN(c2cnc3c(C4CCN(C(=O)c5ccc(OC(F)(F)F)cc5N)CC4)ncnc3c2)CC1
remaining binding (cell-free assay, competition with immobilised ligand; 1 µM): 100%

CN(C)c1ncc(F)c(-c2cnn3ncccc23)n1
remaining binding (binding; 1 µM): 82%

COc1cnc(Nc2cccc(S(N)(=O)=O)c2)nc1N1CCN(c2ccccc2)CC1
remaining binding (binding, competition with immobilised ligand; 1 µM): 99%
